Key:
Assay type in all cases: functional
[1] = tested on: SNB-19; assay: Cytotoxicity against human SNB19 cells assessed as cell growth at 100 nM after 48 hrs by sulforhodamine B assay; settings: SNB-19, 48 h, read-out: Activity
[2] = tested on: M14; assay: Cytotoxicity against human M14 cells assessed as cell growth at 10 uM; settings: read-out: Activity
Method in brief: (§1)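 NCI-60 screen: cells grown in RPMI 1640 with 5% FBS and 2 mM L-glutamine, plated at 5000–40,000 cells/well according to doubling time, and preincubated 24 h at 37 °C, 5% CO2. The single 10 µM dose (DMSO stock) was added, then incubated 48 h. Cells were TCA-fixed and stained with 0.4% SRB, read at 515 nm, and growth % calculated against time-zero and control plates.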

[3] = tested on: SW-620; assay: Cytotoxicity against human SW620 cells assessed as cell growth at 10 uM after 48 hrs by sulforhodamine B assay; settings: SW-620, 48 h, read-out: Activity
[4] = tested on: SF-539; assay: Cytotoxicity against human SF539 cells assessed as cell growth at 0.001 uM after 48 hrs by sulforhodamine B assay; settings: SF-539, 48 h, read-out: Activity
[5] = tested on: A498; assay: Cytotoxicity against human A498 cells assessed as cell growth at 10 uM; settings: read-out: Activity
Method in brief: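 Single-dose NCI-60 screen at 10 µM. Cells were grown in RPMI 1640 with 5% FBS and 2 mM L-glutamine, then treated for 48 h at 37 °C. Protein was measured by SRB staining with absorbance at 515 nm. Percentage growth was recorded, and inhibition percentage was calculated as 100 minus growth percentage.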

[6] = tested on: SF-268; assay: Cytotoxicity against human SF268 cells assessed as cell growth at 10 uM; settings: read-out: Activity; method in brief: as §1
[7] = tested on: NCI-H322M; assay: Cytotoxicity against human NCI-H322M cells assessed as cell growth at 1 uM after 48 hrs by sulforhodamine B assay; settings: read-out: Activity
[8] = tested on: COLO 205; assay: Cytotoxicity against human COLO205 cells assessed as cell growth at 0.01 uM after 48 hrs by sulforhodamine B assay; settings: COLO 205, 48 h, read-out: Activity
Method in brief: (§2)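 NCI-60 five-dose screen. Cells were grown in RPMI 1640 with 5% FBS and 2 mM L-glutamine, plated at 5000–40,000 cells/well and preincubated for 24 h. Time-zero plates were TCA-fixed. DMSO-solubilized drug was added at five concentrations (10-fold or ½-log serial dilutions) for 48 h at 37 °C, 5% CO2. Cells were TCA-fixed, stained with 0.4% SRB and read at 515 nm. Percent growth used time-zero, control and test absorbances.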

[9] = tested on: U-251; assay: Cytotoxicity against human U251 cells assessed as cell growth at 10 uM; settings: read-out: Activity; method in brief: as §1
[10] = tested on: OVCAR-3; assay: Cytotoxicity against human OVCAR-3 cells assessed as cell growth at 10 uM after 48 hrs by sulforhodamine B assay; settings: OVCAR-3, 48 h, read-out: Activity
[11] = tested on: TK-10; assay: Cytotoxicity against human TK10 cells assessed as cell growth at 100 nM after 48 hrs by sulforhodamine B assay; settings: TK-10, 48 h, read-out: Activity
[12] = Cytotoxicity against human RPMI8266 cells assessed as cell growth at 1 uM after 48 hrs by sulforhodamine B assay; settings: read-out: Activity
[13] = tested on: M14; assay: Cytotoxicity against human M14 cells assessed as cell growth at 0.001 uM after 48 hrs by sulforhodamine B assay; settings: M14, 48 h, read-out: Activity
[14] = tested on: A549; assay: Cytotoxicity against human A549 cells assessed as cell growth at 0.001 uM after 48 hrs by sulforhodamine B assay; settings: A549, 48 h, read-out: Activity; method in brief: as §2
[15] = tested on: HL-60(TB); assay: Cytotoxicity against human HL-60(TB) cells assessed as cell growth at 0.001 uM after 48 hrs by sulforhodamine B assay; settings: HL-60, 48 h, read-out: Activity
Method in brief: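 NCI 60-cell panel. Cells are grown in RPMI 1640 with 5% FBS and 2 mM L-glutamine, seeded at 5000–40,000 cells/well according to doubling time, and preincubated 24 h. Time-zero plates are TCA-fixed. Compound from DMSO stock is given at five 10-fold or 1/2-log concentrations for 48 h at 37 °C, 5% CO2. Suspension cells are fixed with 80% TCA (final 16%) and SRB-stained, with absorbance at 515 nm. Percent growth is derived from Tz, control and test readings.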

[16] = tested on: NCI-H322M; assay: Growth inhibition of human NCI-H322M cells after 48 hrs by sulforhodamine B assay; settings: for CC50: read-out: LC50 (the source's name)
Method in brief: (§3)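 NCI 60-cell screen, five-dose mode. Cells grown in RPMI 1640 with 5% FBS and 2 mM L-glutamine and plated at 5000-40,000 cells/well according to doubling time. After 24 h preincubation, a Tz plate was TCA-fixed. Five concentrations (10-fold or 1/2 log dilutions) were applied for 48 h at 37 °C. SRB staining read at 515 nm. IC50 taken from [(Ti-Tz)/(C-Tz)]×100 = 50.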

[17] = tested on: 786-0; assay: Cytotoxicity against human 786-0 cells assessed as cell growth at 100 nM after 48 hrs by sulforhodamine B assay; settings: 786-0, 48 h, read-out: Activity; method in brief: as §2
[18] = tested on: NCI-H23; assay: Cytotoxicity against human NCI-H23 cells assessed as cell growth at 1 uM after 48 hrs by sulforhodamine B assay; settings: NCI-H23, 48 h, read-out: Activity
[19] = tested on: SK-MEL-5; assay: Growth inhibition of human SK-MEL-5 cells after 48 hrs by sulforhodamine B assay; settings: SK-MEL-5, 48 h; for CC50: read-out: LC50 (the source's name); method in brief: as §3
[20] = tested on: HCT-15; assay: Growth inhibition of human HCT15 cells after 48 hrs by sulforhodamine B assay; settings: HCT-15, 48 h; for CC50: read-out: LC50 (the source's name); method in brief: as §3
[21] = tested on: MCF7; assay: Cytotoxicity against human MCF7 cells assessed as cell growth at 10 uM; settings: read-out: Activity; method in brief: as §1
[22] = tested on: SF-268; assay: Cytotoxicity against human SF268 cells assessed as cell growth at 0.01 uM after 48 hrs by sulforhodamine B assay; settings: SF-268, 48 h, read-out: Activity
[23] = tested on: A549; assay: Growth inhibition of human A549 cells after 48 hrs by sulforhodamine B assay; settings: A549, 48 h
Method in brief: (§4)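 NCI five-dose SRB assay in RPMI 1640 with 5% FBS and 2 mM L-glutamine. Cells were preincubated 24 h, then exposed 48 h at 37 °C to five concentrations (10-fold or half-log serial dilutions from DMSO stocks). TCA fixation, SRB staining, and absorbance at 515 nm followed. IC50 was taken where [(Ti−Tz)/(C−Tz)]×100 = 50, with Tz as time-zero cell density.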

[24] = tested on: NCI-H23; assay: Cytotoxicity against human NCI-H23 cells assessed as cell growth at 10 uM; settings: read-out: Activity; method in brief: as §1
[25] = tested on: SK-MEL-5; assay: Cytotoxicity against human SK-MEL-5 cells assessed as cell growth at 10 uM; settings: read-out: Activity; method in brief: as §1
[26] = tested on: 786-0; assay: Cytotoxicity against human 786-0 cells assessed as cell growth at 0.001 uM after 48 hrs by sulforhodamine B assay; settings: 786-0, 48 h, read-out: Activity; method in brief: as §2
[27] = tested on: CCRF-CEM; assay: Growth inhibition of human CCRF-CEM cells after 48 hrs by sulforhodamine B assay; method in brief: as §4

Compound | growth at 0.1 µM [1] [%] | growth at 10 µM [2] [%] | growth at 10 µM [3] [%] | growth at 0.001 µM [4] [%] | growth at 10 µM [5] [%] | growth at 10 µM [6] [%] | growth at 1 µM [7] [%] | growth at 0.01 µM [8] [%] | growth at 10 µM [9] [%] | growth at 10 µM [10] [%] | growth at 0.1 µM [11] [%] | growth at 1 µM [12] [%] | growth at 0.001 µM [13] [%] | growth at 0.001 µM [14] [%] | growth at 0.001 µM [15] [%] | TGI [16] [µM] | CC50 [16] [µM] | growth at 0.1 µM [17] [%] | growth at 1 µM [18] [%] | GI50 [19] [µM] | other results
COc1cc(C)cc(-c2c(-c3ccnc(-c4ccc(C(C)=O)cc4)c3)cnn2CC#N)c1 | 99 | 50.5 | 14 | 92 | 83 | 90.5 | 69 | 102 | 84.7 | -17 | 111 | -4 | 95 | 95 | 101 | > 100 | > 100 | 88 | 19 | 1.94 | GI50 [16]: > 100 µM; TGI [19]: 4.96 µM; CC50 [19]: > 100 µM; GI50 [20]: 3.14 µM; TGI [20]: > 100 µM; CC50 [20]: > 100 µM; growth at 10 µM [21]: 21.9%; growth at 0.01 µM [22]: 96%; GI50 [23]: 3.68 µM; LC50 [23]: > 100 µM; TGI [23]: > 100 µM; growth at 10 µM [24]: 83.7%; growth at 10 µM [25]: 49.2%; growth at 0.001 µM [26]: 102%; GI50 [27]: 2.97 µM; LC50 [27]: > 100 µM; TGI [27]: > 100 µM
Cc1cc(O)cc(-c2nn(CC#N)cc2-c2ccnc(-c3ccc(N(C)C)cc3)c2)c1 | 93 | 6.66 | -33 | 97 | 51.1 | 59.5 | 38 | 95 | 17.1 | -70 | 125 | 15 | 96 | 104 | 100 | 59.8 | > 100 | 91 | 24 | 1.99 | GI50 [16]: 6.08 µM; TGI [19]: 5.75 µM; CC50 [19]: 22.9 µM; GI50 [20]: 3.36 µM; TGI [20]: 18.2 µM; CC50 [20]: > 100 µM; growth at 10 µM [21]: 14.9%; growth at 0.01 µM [22]: 90%; GI50 [23]: 4.18 µM; LC50 [23]: > 100 µM; TGI [23]: 54.5 µM; growth at 10 µM [24]: 35.9%; growth at 10 µM [25]: -16.3%; growth at 0.001 µM [26]: 102%; GI50 [27]: 3.59 µM; LC50 [27]: > 100 µM; TGI [27]: > 100 µM
COc1cc(C)cc(-c2nn(CC#N)cc2-c2ccnc(-c3ccc(N(C)C)cc3)c2)c1 | 35 | -10 | 11 | 102 | 4.2 | 24.5 | 52 | 116 | -9.99 | -42 | 50 | 1 | 96 | 97 | 97 | > 1 | > 100 | 22 | 15 | 0.269 | TGI [19]: 0.672 µM; CC50 [19]: 24 µM; GI50 [20]: 0.35 µM; TGI [20]: 8.79 µM; CC50 [20]: > 100 µM; growth at 10 µM [21]: 10.1%; growth at 0.01 µM [22]: 90%; GI50 [23]: 0.583 µM; LC50 [23]: > 100 µM; TGI [23]: 483 µM; growth at 10 µM [24]: -3.77%; growth at 10 µM [25]: 2.26%; growth at 0.001 µM [26]: 101%; GI50 [27]: 0.454 µM; LC50 [27]: > 100 µM; TGI [27]: > 100 µM
